# What was measured:
# Streptococcus pyogenes [1] = assay: Antibacterial activity against macrolide-resistant Streptococcus pyogenes 2094 harboring erm(A) gene after 22 passages and 10 compound-free subculturing by retest method
# Streptococcus pyogenes [2] = assay: Antibacterial activity against macrolide-resistant Streptococcus pyogenes 2011 harboring mef(A) gene after 50 passages following overnight incubation by agar dilution method
# Streptococcus pneumoniae [3] = assay: Antibacterial activity against macrolide-susceptible Streptococcus pneumoniae 1077 after 49 passages and 10 compound-free subculturing by retest method; format: functional
# Streptococcus pneumoniae [4] = assay: Antibacterial activity against macrolide-susceptible Streptococcus pneumoniae 1077 after overnight incubation by agar dilution method; format: functional
# Streptococcus pyogenes [5] = assay: Antibacterial activity against macrolide-resistant Streptococcus pyogenes 2368 harboring erm(B) gene after 6 passages and 10 compound-free subculturing by retest method
# Streptococcus pneumoniae [6] = assay: Antibacterial activity against macrolide-susceptible Streptococcus pneumoniae 7127 harboring S20N mutation in L4 ribosomal protein and A105V mutation in L22 ribosomal protein after 43 passages and 10 compound-free subculturing by retest method; format: functional
# Streptococcus pyogenes [7] = assay: Antibacterial activity against macrolide-resistant Streptococcus pyogenes 2094 harboring erm(A) gene after 6 passages and 10 compound-free subculturing by retest method
# Streptococcus pyogenes [8] = assay: Antibacterial activity against macrolide-resistant Streptococcus pyogenes 237 harboring mutation in L4 ribosomal protein after 20 passages and 10 compound-free subculturing by retest method
# Streptococcus pneumoniae [9] = assay: Antibacterial activity against macrolide-resistant Streptococcus pneumoniae 1635 harboring erm(A) gene after 32 passages and 10 compound-free subculturing by retest method; format: functional
# Procedure, shortened: (§1)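 Multistep selection by daily serial passage in subinhibitory drug concentrations. Medium was cation-adjusted Mueller-Hinton broth plus 5% lysed horse blood. Each day the next inoculum came from the tube 1–2 dilutions below the MIC whose turbidity matched the growth control, for up to 50 days. Clone MICs by CLSI macrodilution; identity to the parent confirmed by SmaI PFGE.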
# Streptococcus pneumoniae [10] = assay: Antibacterial activity against macrolide-susceptible Streptococcus pneumoniae 1077 after 43 passages and 10 compound-free subculturing by retest method; format: functional
# Streptococcus pneumoniae [11] = assay: Antibacterial activity against Streptococcus pneumoniae harboring erm(A) gene after overnight incubation by agar dilution method; format: functional
# Procedure, shortened: (§2)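 Clinical isolates collected 1998–2008, with macrolide-resistance genes confirmed by PCR. MICs by agar dilution on Mueller-Hinton agar with 5% sheep blood. Inoculum 10^4 CFU/spot, incubated overnight at 35°C in ambient air. S. pneumoniae ATCC 49619 was the quality-control strain in every run.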
# Streptococcus pneumoniae [12] = assay: Antibacterial activity against quinolone-susceptible Streptococcus pneumoniae after overnight incubation by agar dilution method; format: functional
# Procedure, shortened: (§3)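 Agar dilution on Mueller-Hinton agar supplemented with 5% sheep blood. Inoculum 10^4 CFU/spot, incubated overnight at 35°C in ambient air. Test strains were clinical pneumococcal isolates. S. pneumoniae ATCC 49619 was included as the quality control strain in each run. MIC range, MIC50 and MIC90 were reported for each susceptibility category.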
# Streptococcus pyogenes [13] = assay: Antibacterial activity against macrolide-resistant Streptococcus pyogenes 2094 harboring erm(A) gene after 43 passages and 10 compound-free subculturing by retest method
# Streptococcus pyogenes [14] = assay: Antibacterial activity against Streptococcus pyogenes harboring mef(A) gene after overnight incubation by agar dilution method; format: functional
# Procedure, shortened: as §2
# Streptococcus pyogenes [15] = assay: Antibacterial activity against macrolide-resistant Streptococcus pyogenes 2368 harboring erm(B) gene after 18 passages and 10 compound-free subculturing by retest method
# Streptococcus pneumoniae [16] = assay: Antibacterial activity against quinolone-resistant Streptococcus pneumoniae after overnight incubation by agar dilution method; format: functional
# Procedure, shortened: as §3
# Streptococcus pneumoniae [17] = assay: Antibacterial activity against macrolide-resistant Streptococcus pneumoniae harboring erm(B) gene after overnight incubation by agar dilution method; format: functional
# Procedure, shortened: (§4)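 Agar dilution MICs on Mueller-Hinton agar with 5% sheep blood. Inoculum 10^4 CFU/spot, incubated overnight at 35°C in ambient air. Clinical S. pneumoniae or group A streptococcal isolates; resistance genotypes (erm(B), erm(A), mef(A)/mef(E)) were assigned by PCR. S. pneumoniae ATCC 49619 served as QC strain in each run. Range, MIC50 and MIC90 reported per phenotype group.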
# Streptococcus pyogenes [18] = assay: Antibacterial activity against macrolide-resistant Streptococcus pyogenes 237 harboring mutation in L4 ribosomal protein after 43 passages and 10 compound-free subculturing by retest method
# Streptococcus pneumoniae [19] = assay: Antibacterial activity against macrolide-resistant Streptococcus pneumoniae 24 harboring erm(B) gene after 14 passages and 10 compound-free subculturing by retest method; format: functional; details: Streptococcus pneumoniae, 24; read-out: MIC
# Procedure, shortened: as §1
# Streptococcus pneumoniae [20] = assay: Antibacterial activity against macrolide-susceptible Streptococcus pneumoniae 7127 harboring S20N mutation in L4 ribosomal protein and A105V mutation in L22 ribosomal protein after overnight incubation by agar dilution method; format: functional
# Streptococcus pneumoniae [21] = assay: Antibacterial activity against Streptococcus pneumoniae harboring mef(A) gene after overnight incubation by agar dilution method; format: functional
# Procedure, shortened: as §2
# Streptococcus pneumoniae [22] = assay: Antibacterial activity against macrolide-susceptible Streptococcus pneumoniae 1077 after 29 passages and 10 compound-free subculturing by retest method; format: functional
# Streptococcus pneumoniae [23] = assay: Antibacterial activity against macrolide-resistant Streptococcus pneumoniae 1076 harboring erm(B) and mef(A) gene after 18 passages and 10 compound-free subculturing by retest method; format: functional
# Procedure, shortened: as §1
# Streptococcus pneumoniae [24] = assay: Antibacterial activity against macrolide-resistant Streptococcus pneumoniae 1635 harboring erm(A) gene after overnight incubation by agar dilution method; format: functional
# Streptococcus pneumoniae [25] = assay: Antibacterial activity against macrolide-resistant Streptococcus pneumoniae harboring mutation in L4 ribosomal protein after overnight incubation by agar dilution method; format: functional
# Procedure, shortened: as §4
# Streptococcus pyogenes [26] = assay: Antibacterial activity against Streptococcus pyogenes harboring mutation in L4 ribosomal protein after overnight incubation by agar dilution method; format: functional
# Procedure, shortened: as §2
# Streptococcus pneumoniae [27] = assay: Antibacterial activity against macrolide-resistant Streptococcus pneumoniae 3009 harboring mutation in 23S rRNA after 25 passages and 10 compound-free subculturing by retest method; format: functional
# Streptococcus pneumoniae [28] = assay: Antibacterial activity against macrolide-susceptible Streptococcus pneumoniae 7127 harboring S20N mutation in L4 ribosomal protein and A105V mutation in L22 ribosomal protein after 38 passages and 10 compound-free subculturing by retest method; format: functional
# Streptococcus pyogenes [29] = assay: Antibacterial activity against macrolide-resistant Streptococcus pyogenes 2094 harboring erm(A) gene after 34 passages and 10 compound-free subculturing by retest method
# Streptococcus pyogenes [30] = assay: Antibacterial activity against macrolide-resistant Streptococcus pyogenes 2094 harboring erm(A) gene after overnight incubation by agar dilution method
# Streptococcus pneumoniae [31] = assay: Antibacterial activity against macrolide-resistant Streptococcus pneumoniae 3665 harboring mef(A) gene after 14 passages and 10 compound-free subculturing by retest method; format: functional; details: Streptococcus pneumoniae, 3665; read-out: MIC
# Streptococcus pneumoniae [32] = assay: Antibacterial activity against macrolide-resistant Streptococcus pneumoniae 2686 harboring mutation in L4 ribosomal protein after 22 passages and 10 compound-free subculturing by retest method; format: functional
Structure (SMILES),MIC (Streptococcus pyogenes [1]) [µg/mL],MIC (Streptococcus pneumoniae [3]) [µg/mL],MIC (Streptococcus pneumoniae [4]) [µg/mL],MIC (Streptococcus pyogenes [5]) [µg/mL],MIC (Streptococcus pneumoniae [6]) [µg/mL],MIC (Streptococcus pyogenes [7]) [µg/mL],MIC (Streptococcus pyogenes [8]) [µg/mL],MIC (Streptococcus pneumoniae [9]) [µg/mL],MIC (Streptococcus pneumoniae [10]) [µg/mL],MIC (Streptococcus pneumoniae [11]) [µg/mL],MIC50 (Streptococcus pneumoniae [12]) [µg/mL],MIC90 (Streptococcus pneumoniae [12]) [µg/mL],MIC (Streptococcus pyogenes [13]) [µg/mL],MIC50 (Streptococcus pyogenes [14]) [µg/mL],MIC90 (Streptococcus pyogenes [14]) [µg/mL],MIC (Streptococcus pyogenes [15]) [µg/mL],MIC50 (Streptococcus pneumoniae [16]) [µg/mL],MIC (Streptococcus pyogenes [18]) [µg/mL],MIC (Streptococcus pneumoniae [19]) [µg/mL],MIC (Streptococcus pneumoniae [20]) [µg/mL],further results
CCC[C@@H]1C[C@@H](C(=O)N[C@@H]([C@H]2O[C@H](SC)[C@H](O)[C@@H](O)[C@H]2O)[C@H](C)Cl)N(C)C1 [CLINDAMYCIN],> 64,8,0.016,> 64,0.25,0.06,0.03,0.03,0.03,0.125,0.06,> 64,0.06,0.06,0.125,> 64,0.03,1,> 64,0.03,MIC (Streptococcus pyogenes [2]): 0.06 µg/mL; MIC90 (Streptococcus pneumoniae [16]): 64 µg/mL; MIC50 (Streptococcus pneumoniae [17]): > 64 µg/mL; MIC50 (Streptococcus pneumoniae [21]): 0.06 µg/mL; MIC90 (Streptococcus pneumoniae [21]): 0.06 µg/mL; MIC (Streptococcus pneumoniae [22]): 4 µg/mL; MIC (Streptococcus pneumoniae [23]): > 64 µg/mL; MIC (Streptococcus pneumoniae [24]): 0.06 µg/mL; MIC50 (Streptococcus pneumoniae [25]): 0.06 µg/mL; MIC90 (Streptococcus pneumoniae [25]): 0.125 µg/mL; MIC (Streptococcus pyogenes [26]): 0.06 µg/mL; MIC (Streptococcus pneumoniae [27]): 1 µg/mL; MIC (Streptococcus pneumoniae [28]): 0.03 µg/mL; MIC (Streptococcus pyogenes [29]): > 64 µg/mL; MIC (Streptococcus pyogenes [30]): 0.06 µg/mL; MIC (Streptococcus pneumoniae [31]): 0.03 µg/mL; MIC (Streptococcus pneumoniae [32]): 0.03 µg/mL
CC[C@H]1OC(=O)[C@H](C)[C@@H](O[C@H]2C[C@@](C)(OC)[C@@H](O)[C@H](C)O2)[C@H](C)[C@@H](O[C@@H]2O[C@H](C)C[C@H](N(C)C)[C@H]2O)[C@](C)(O)C[C@@H](C)CN(C)[C@H](C)[C@@H](O)[C@]1(C)O [AZITHROMYCIN],> 64,> 64,0.03,> 64,0.03,> 64,4,4,0.03,2,> 64,> 64,4,8,8,> 64,0.125,8,> 64,0.06,MIC50 (Streptococcus pneumoniae [21]): 4 µg/mL; MIC90 (Streptococcus pneumoniae [21]): 8 µg/mL; MIC (Streptococcus pneumoniae [22]): > 64 µg/mL; MIC (Streptococcus pneumoniae [23]): > 64 µg/mL; MIC (Streptococcus pneumoniae [24]): 2 µg/mL; MIC (Streptococcus pyogenes [26]): 2 µg/mL; MIC (Streptococcus pneumoniae [27]): > 64 µg/mL; MIC (Streptococcus pneumoniae [28]): 0.06 µg/mL; MIC (Streptococcus pyogenes [29]): 16 µg/mL; MIC (Streptococcus pyogenes [30]): 4 µg/mL; MIC (Streptococcus pneumoniae [32]): > 64 µg/mL

# From ChEMBL document CHEMBL1240350, “In vitro activity of CEM-101 against Streptococcus pneumoniae and Streptococcus pyogenes with defined macrolide resistance mechanisms” (Antimicrob Agents Chemother, 2010)
